From ChEMBL document CHEMBL1122848, “5-(Haloalkyl)-2'-deoxyuridines: a novel type of potent antiviral nucleoside analogue” (1985)
In brackets after ≈: the same amount, converted by molar mass.

Assays:
Mus musculus [1] = assay: In vivo evaluation for the percent survivors in systemic HSV-1 infection of Mice administered intraperitoneally at a dose 1 mg/kg per day; assay type: functional; conditions: route intraperitoneal
Method in brief: (§1)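 Systemic infection model in hairless (hr/hr) mice weighing 18–20 g, twelve per group. Mice were inoculated i.p. with HSV-1 (Brand) at 2 × 10⁵ PFU/0.2 mL per mouse. Compound was given twice a day i.p. or by oral gavage at the stated daily dose. Read-out was percent survivors.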

Mus musculus [2] = assay: In vivo evaluation for the percent survivors in systemic HSV-1 infection of Mice administered through oral route at a dose 5 mg/kg per day; assay type: functional; method in brief: as §1
HEp-2 = assay: Minimum toxic effect against HEp-2 cells.; assay type: functional, Homo sapiens
Method in brief: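 Uninfected HEp-2 cells were exposed to 3-fold serial dilutions of compound in E-MEM with FCS, run alongside the CPE assay. Cell density was set to reach a monolayer in 1–2 days. Plates were fixed and stained at 3 days. MTC is the lowest concentration causing visible toxic effects.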

Mus musculus [3] = assay: Effect of delayed treatment on mortality of systemically infected mice at 25 mg/kg per day administered Intraperitoneally after 48 hr of start of treatment; assay type: functional; conditions: route intraperitoneal
Method in brief: (§2)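 Hairless (hr/hr) mice, 18–20 g, ten per group, inoculated intraperitoneally with HSV-1 strain Brand at 2 × 10⁵ PFU/0.2 mL per mouse. Dosing was 25 mg/kg per day, given twice daily either intraperitoneally or orally by gavage. Treatment started at 3, 24, 48 or 72 h post-infection. Read-out was percent survivors.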

Mus musculus [4] = assay: In vivo evaluation for the percent survivors in systemic HSV-1 infection of Mice administered through oral route at a dose 50 mg/kg per day; assay type: functional; method in brief: as §1
Human alphaherpesvirus 1 = assay: Minimum inhibitory concentration against HSV-1.; assay type: functional
Method in brief: (§3)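 CPE-inhibition assay in HEp-2 cells. Compound was serially diluted 3-fold in E-MEM, then virus (HSV-1 Brand or HSV-2 K979) and a cell suspension in E-MEM plus 15% FCS were added together. Virus input gave 90–100% CPE in infected controls after 3 days. Plates were then fixed and stained, and CPE was scored.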

Mus musculus [5] = assay: Effect of delayed treatment on mortality of systemically infected mice at 25 mg/kg per day administered through oral route after 3 hr of start of treatment; assay type: functional; method in brief: as §2
Mus musculus [6] = assay: In vivo evaluation for the percent survivors in systemic HSV-1 infection of Mice administered intraperitoneally at a dose 25 mg/kg per day; assay type: functional; conditions: route intraperitoneal; method in brief: as §1
Mus musculus [7] = assay: Effect of delayed treatment on mortality of systemically infected mice at 25 mg/kg per day administered through oral route after 72 hr of start of treatment; assay type: functional; method in brief: as §2
Mus musculus [8] = assay: Effect of delayed treatment on mortality of systemically infected mice at 25 mg/kg per day administered Intraperitoneally after 72 hr of start of treatment; assay type: functional; conditions: route intraperitoneal; method in brief: as §2
Mus musculus [9] = assay: In vivo evaluation for the percent survivors in systemic HSV-1 infection of Mice administered intraperitoneally at a dose 100 mg/kg per day; assay type: functional; conditions: route intraperitoneal; method in brief: as §1
Mus musculus [10] = assay: In vivo evaluation for the percent survivors in systemic HSV-1 infection of Mice administered through oral route at a dose 25 mg/kg per day; assay type: functional; method in brief: as §1
Mus musculus [11] = assay: In vivo evaluation for the percent survivors in systemic HSV-1 infection of Mice administered through oral route at a dose 2.5 mg/kg per day; assay type: functional; method in brief: as §1
Mus musculus [12] = assay: In vivo evaluation for the percent survivors in systemic HSV-1 infection of Mice administered intraperitoneally at a dose 50 mg/kg per day; assay type: functional; conditions: route intraperitoneal; method in brief: as §1
Mus musculus [13] = assay: In vivo evaluation for the percent survivors in systemic HSV-1 infection of Mice administered intraperitoneally at a dose 10 mg/kg per day; assay type: functional; conditions: route intraperitoneal; method in brief: as §1
Mus musculus [14] = assay: Effect of delayed treatment on mortality of systemically infected mice at 25 mg/kg per day administered Intraperitoneally after 3 hr of start of treatment; assay type: functional; conditions: route intraperitoneal; method in brief: as §2
Mus musculus [15] = assay: Effect of delayed treatment on mortality of systemically infected mice at 25 mg/kg per day administered through oral route after 48 hr of start of treatment; assay type: functional; method in brief: as §2
Human alphaherpesvirus 2 = assay: Minimum inhibitory concentration against HSV-2.; assay type: functional; method in brief: as §3
Mus musculus [16] = assay: Effect of delayed treatment on mortality of systemically infected mice at 25 mg/kg per day administered through oral route after 24 hr of start of treatment; assay type: functional; method in brief: as §2
Mus musculus [17] = assay: Effect of delayed treatment on mortality of systemically infected mice at 25 mg/kg per day administered Intraperitoneally after 24 hr of start of treatment; assay type: functional; conditions: route intraperitoneal; method in brief: as §2
Mus musculus [18] = assay: In vivo evaluation for the percent survivors in systemic HSV-1 infection of Mice administered intraperitoneally at a dose 5 mg/kg per day; assay type: functional; conditions: route intraperitoneal; method in brief: as §1
Mus musculus [19] = assay: In vivo evaluation for the percent survivors in systemic HSV-1 infection of Mice administered through intraperitoneal at a dose 50 mg/kg per day; assay type: functional; method in brief: as §1
Mus musculus [20] = assay: In vivo evaluation for the percent survivors in systemic HSV-1 infection of Mice administered through at a dose 25 mg/kg per day; assay type: functional; method in brief: as §1
Mus musculus [21] = assay: In vivo evaluation for the percent survivors in systemic HSV-1 infection of Mice administered through intraperitoneal at a dose 10 mg/kg per day; assay type: functional; method in brief: as §1
Mus musculus [22] = assay: In vivo evaluation for the percent survivors in systemic HSV-1 infection of Mice administered through intraperitoneal at a dose 100 mg/kg per day; assay type: functional; method in brief: as §1
Mus musculus [23] = assay: In vivo evaluation for the percent survivors in systemic HSV-1 infection of Mice administered through intraperitoneal at a dose 1 mg/kg per day; assay type: functional; method in brief: as §1
Mus musculus [24] = assay: In vivo evaluation for the percent survivors in systemic HSV-1 infection of Mice administered through intraperitoneal at a dose 5 mg/kg per day; assay type: functional; method in brief: as §1

Row | SMILES | MTC (HEp-2) | MIC (Human alphaherpesvirus 1) | MIC (Human alphaherpesvirus 2) | also measured
1 | O=c1[nH]c(=O)n([C@H]2C[C@H](O)[C@@H](CO)O2)cc1CCCl | 330 µg/mL | 0.03 mg/L (≈ 0.103 µM) | 3 mg/L (≈ 10.3 µM) | Survivors (Mus musculus [1]): 75%; Survivors (Mus musculus [2]): 67%; Survivors (Mus musculus [3]): 80%; Survivors (Mus musculus [4]): 100%; Survivors (Mus musculus [5]): 80%; Survivors (Mus musculus [6]): 83%; Survivors (Mus musculus [7]): 70%; Survivors (Mus musculus [8]): 60%; Survivors (Mus musculus [9]): 100%; Survivors (Mus musculus [10]): 100%; Survivors (Mus musculus [11]): 82%; Survivors (Mus musculus [12]): 92%; Survivors (Mus musculus [13]): 91%; Survivors (Mus musculus [14]): 100%; Survivors (Mus musculus [15]): 100%; Survivors (Mus musculus [16]): 90%; Survivors (Mus musculus [17]): 100%; Survivors (Mus musculus [18]): 92%
2 | O=c1[nH]c(=O)n([C@@H]2C[C@H](O)[C@@H](CO)O2)cc1CCCl | 100 µg/mL | 3 mg/L (≈ 10.3 µM) | 100 mg/L (≈ 344 µM) | 
3 | O=c1[nH]c(=O)n([C@@H]2C[C@H](O)[C@@H](CO)O2)cc1CCBr | 330 µg/mL | 3 mg/L (≈ 8.95 µM) | > 100 mg/L | 
4 | O=c1[nH]c(=O)n([C@H]2C[C@H](O)[C@@H](CO)O2)cc1CCBr | 100 µg/mL | 3 mg/L (≈ 8.95 µM) | 100 mg/L (≈ 298 µM) | 
5 | O=c1[nH]c(=O)n([C@H]2C[C@H](O)[C@@H](CO)O2)cc1CCCCl | 100 µg/mL | 0.3 mg/L (≈ 0.984 µM) | 30 mg/L (≈ 98.4 µM) | 
6 | COC(=O)/C=C/c1cn([C@H]2C[C@H](O)[C@@H](CO)O2)c(=O)[nH]c1=O | 100 µg/mL | 0.3 mg/L (≈ 0.961 µM) | 30 mg/L (≈ 96.1 µM) | 
7 | O=c1nc2c(cn1[C@H]1C[C@H](O)[C@@H](CO)O1)CCO2 | 330 µg/mL | > 100 mg/L | > 100 mg/L | 
8 | O=c1[nH]c(=O)n([C@H]2C[C@H](O)[C@@H](CO)O2)cc1CCO | 330 µg/mL | 100 mg/L (≈ 367 µM) | 100 mg/L (≈ 367 µM) | 
9 | O=c1[nH]c(=O)n([C@H]2C[C@H](O)[C@@H](CO)O2)cc1CCI | 330 µg/mL | 1 mg/L (≈ 2.62 µM) | 30 mg/L (≈ 78.5 µM) | 
10 | O=c1[nH]c(=O)n([C@H]2C[C@H](O)[C@@H](CO)O2)cc1CCCO | 330 µg/mL | > 100 mg/L | > 100 mg/L | 
11 | O=c1[nH]c(=O)n(C2CC(O)C(CCl)O2)cc1CCCCl (stereo not given) | 330 µg/mL | > 100 mg/L | > 100 mg/L | 
12 | O=c1[nH]c(=O)n(C2CC(O)C(CCl)O2)cc1CCCl (stereo not given) | 330 µg/mL | 100 mg/L (≈ 323 µM) | > 100 mg/L | 
13 | O=c1[nH]c(=O)n(C2CC(O)C(CBr)O2)cc1CCBr (stereo not given) | 330 µg/mL | 30 mg/L (≈ 75.4 µM) | 100 mg/L (≈ 251 µM) | 
14 | O=c1[nH]c(=O)n(C2CC(O)C(CI)O2)cc1CCI (stereo not given) | 100 µg/mL | 30 mg/L (≈ 61 µM) | > 100 mg/L | 
15 | Nc1nc2c(ncn2COCCO)c(=O)[nH]1 [ACYCLOVIR] | 330 µg/mL | 0.3 mg/L (≈ 1.33 µM) | 3 mg/L (≈ 13.3 µM) | Survivors (Mus musculus [2]): 9%; Survivors (Mus musculus [4]): 92%; Survivors (Mus musculus [19]): 100%; Survivors (Mus musculus [10]): 55%; Survivors (Mus musculus [11]): 0%; Survivors (Mus musculus [20]): 100%; Survivors (Mus musculus [21]): 83%; Survivors (Mus musculus [22]): 91%; Survivors (Mus musculus [23]): 54%; Survivors (Mus musculus [24]): 75%
16 | O=c1[nH]c(=O)n([C@H]2C[C@H](O)[C@@H](CO)O2)cc1/C=C/Br [BRIVUDINE] | 100 µg/mL | 0.003 mg/L (≈ 0.00901 µM) | 3 mg/L (≈ 9.01 µM) | Survivors (Mus musculus [2]): 0%; Survivors (Mus musculus [4]): 8%; Survivors (Mus musculus [19]): 33%; Survivors (Mus musculus [10]): 0%; Survivors (Mus musculus [11]): 0%; Survivors (Mus musculus [20]): 8%; Survivors (Mus musculus [21]): 18%; Survivors (Mus musculus [22]): 33%; Survivors (Mus musculus [23]): 33%; Survivors (Mus musculus [24]): 25%
17 | O=C([O-])P(=O)([O-])[O-].[Na+].[Na+].[Na+] [FOSCARNET SODIUM] | 330 µg/mL | 10 mg/L | 30 mg/L | 
18 | O=c1[nH]c(=O)n([C@H]2C[C@H](O)[C@@H](CO)O2)cc1I [IDOXURIDINE] | 100 µg/mL | 0.3 mg/L (≈ 0.847 µM) | 0.3 mg/L (≈ 0.847 µM) | 
19 | Nc1ncnc2c1ncn2[C@@H]1O[C@H](CO)[C@@H](O)[C@@H]1O [VIDARABINE] | 100 µg/mL | 10 mg/L (≈ 37.4 µM) | 10 mg/L (≈ 37.4 µM) | 
